Test results from ChEMBL document CHEMBL4732226, “Discovery of a potent G-protein-coupled receptor 119 agonist for the treatment of type 2 diabetes” (Bioorg Med Chem, 2021).

Key:
Mus musculus = assay: Antidiabetic activity in glucose-stimulated db/db mouse assessed as increase in GLP-1 level secretion at 50 mg/kg, po after 10 mins; assay type: functional
Outline: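 Male db/db mice received a single oral dose of 50 mg/kg, followed by a glucose load. Plasma active GLP-1 measured in pg/ml at 10 min after glucose.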

[1] = Half life in Wistar rat at 10 mg/kg, po up to 24 hrs; assay type: ADME, organism-based; conditions: in vivo
Outline: (§1)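 Single oral dose at 10 mg/kg given to male Wistar rats and to Beagle dogs; bioavailability also determined in both species.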

[2] = Elimination rate constant in Wistar rat at 10 mg/kg, po up to 24 hrs; assay type: ADME, organism-based; conditions: in vivo; outline: as §1
[3] = Elimination rate constant in Beagle dog at 10 mg/kg, po up to 24 hrs; assay type: ADME, organism-based, Canis lupus familiaris; conditions: in vivo; outline: as §1
[4] = AUC(0 to t) in Beagle dog at 10 mg/kg, po up to 24 hrs; assay type: ADME, organism-based, Canis lupus familiaris; design: route oral, dose 10 mg/kg, time <=24; conditions: in vivo; outline: as §1
[5] = Toxicity in female Wistar rat assessed as ratio of heart to body weight at 400 mg/kg, po after 28 days (reference value: 0.38 +/- 0.037); assay type: organism-based; conditions: in vivo, 672 h, time 28 day
[6] = Toxicity in male Wistar rat assessed as ratio of liver to body weight at 400 mg/kg, po after 28 days (reference value: 3.142 +/- 0.231); assay type: organism-based; conditions: in vivo, 672 h, time 28 day
[7] = Toxicity in female Wistar rat assessed as ratio of liver to body weight at 400 mg/kg, po after 28 days (reference value: 3.219 +/- 0.221); assay type: organism-based; conditions: in vivo, 672 h, time 28 day
[8] = Toxicity in male Wistar rat assessed as ratio of kidney to body weight at 100 mg/kg, po after 28 days (reference value: 0.787 +/- 0.078); assay type: organism-based; conditions: in vivo, 672 h, time 28 day
[9] = Toxicity in male Wistar rat assessed as ratio of kidney to body weight at 200 mg/kg, po after 28 days (reference value: 0.787 +/- 0.078); assay type: organism-based; conditions: in vivo, 672 h, time 28 day
[10] = Toxicity in female Wistar rat assessed as ratio of kidney to body weight at 400 mg/kg, po after 28 days (reference value: 0.801 +/- 0.071); assay type: organism-based; conditions: in vivo, 672 h, time 28 day
[11] = Toxicity in male Wistar rat assessed as ratio of spleen to body weight at 400 mg/kg, po after 28 days (reference value: 0.206 +/- 0.026); assay type: organism-based; conditions: in vivo, 672 h, time 28 day
[12] = Toxicity in female Wistar rat assessed as ratio of spleen to body weight at 100 mg/kg, po after 28 days (reference value: 0.244 +/- 0.032); assay type: organism-based; conditions: in vivo, 672 h, time 28 day
[13] = Toxicity in female Wistar rat assessed as ratio of spleen to body weight at 200 mg/kg, po after 28 days (reference value: 0.244 +/- 0.032); assay type: organism-based; conditions: in vivo, 672 h, time 28 day
[14] = Toxicity in female Wistar rat assessed as ratio of spleen to body weight at 400 mg/kg, po after 28 days (reference value: 0.244 +/- 0.032); assay type: organism-based; conditions: in vivo, 672 h, time 28 day
[15] = Toxicity in male Wistar rat assessed as ratio of adrenals to body weight at 200 mg/kg, po after 28 days (reference value: 0.020 +/- 0.003); assay type: organism-based; conditions: in vivo, 672 h, time 28 day
[16] = Toxicity in female Wistar rat assessed as ratio of adrenals to body weight at 200 mg/kg, po after 28 days (reference value: 0.045 +/- 0.007); assay type: organism-based; conditions: in vivo, 672 h, time 28 day
[17] = Toxicity in female Wistar rat assessed as ratio of adrenals to body weight at 400 mg/kg, po after 28 days (reference value: 0.045 +/- 0.007); assay type: organism-based; conditions: in vivo, 672 h, time 28 day
[18] = Toxicity in female Wistar rat assessed as ratio of brain to body weight at 400 mg/kg, po after 28 days (reference value: 1.1 +/- 0.078); assay type: organism-based; conditions: in vivo, 672 h, time 28 day
[19] = Toxicity in female Wistar rat assessed as ratio of ovaries to body weight at 100 mg/kg, po after 28 days (reference value: 0.091 +/- 0.009); assay type: organism-based; conditions: in vivo, 672 h, time 28 day
[20] = Toxicity in female Wistar rat assessed as ratio of ovaries to body weight at 200 mg/kg, po after 28 days (reference value: 0.091 +/- 0.009); assay type: organism-based; conditions: in vivo, 672 h, time 28 day
[21] = Toxicity in male Wistar rat assessed as ratio of epididymides to body weight at 100 mg/kg, po after 28 days (reference value: 0.361 +/- 0.028); assay type: organism-based; conditions: in vivo, 672 h, time 28 day
[22] = Toxicity in male Wistar rat assessed as ratio of thymus to body weight at 400 mg/kg, po after 28 days (reference value: 0.148 +/- 0.023); assay type: organism-based; conditions: in vivo, 672 h, time 28 day
[23] = Toxicity in female Wistar rat assessed as ratio of thymus to body weight at 200 mg/kg, po after 28 days (reference value: 0.260 +/- 0.025); assay type: organism-based; conditions: in vivo, 672 h, time 28 day
[24] = Toxicity in male Wistar rat assessed as globulin level at 400 mg/kg, po after 28 days (reference value: 2.62 +/- 0.12 g/dl); assay type: organism-based; conditions: in vivo, 672 h, time 28 day
[25] = Toxicity in male Wistar rat assessed as glucose level at 200 mg/kg, po after 28 days (reference value: 89.02 +/- 13.41 mg/dl); assay type: organism-based; conditions: in vivo, 672 h, time 28 day
[26] = Toxicity in male Wistar rat assessed as glucose level at 400 mg/kg, po after 28 days (reference value: 89.02 +/- 13.41 mg/dl); assay type: organism-based; conditions: in vivo, 672 h, time 28 day
[27] = Toxicity in male Wistar rat assessed as creatinine level at 200 mg/kg, po after 28 days (reference value: 0.61 +/- 0.04 mg/dl); assay type: organism-based; conditions: in vivo, 672 h, time 28 day
[28] = Toxicity in male Wistar rat assessed as albumin level at 200 mg/kg, po after 28 days (reference value: 3.56 +/- 0.08 g.dl); assay type: organism-based; conditions: in vivo, 672 h, time 28 day
[29] = Toxicity in male Wistar rat assessed as albumin level at 400 mg/kg, po after 28 days (reference value: 3.56 +/- 0.08 g.dl); assay type: organism-based; conditions: in vivo, 672 h, time 28 day
[30] = Toxicity in female Wistar rat assessed as albumin level at 400 mg/kg, po after 28 days (reference value: 3.57 +/- 0.14 g.dl); assay type: organism-based; conditions: in vivo, 672 h, time 28 day
[31] = Toxicity in male Wistar rat assessed as urea level at 100 mg/kg, po after 28 days (reference value: 58.14 +/- 9.13 mg/dl); assay type: organism-based; conditions: in vivo, 672 h, time 28 day
[32] = Toxicity in female Wistar rat assessed as ophthalmic examination at 400 mg/kg, po after 28 days; assay type: organism-based; conditions: in vivo, 672 h, time 28 day
Outline: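 Repeated-dose oral toxicity by gavage in Wistar rats, 10 males and 10 females per group, given 100, 200 or 400 mg/kg once daily for 28 days. Endpoints were clinical signs, mortality, neurobehaviour, food intake, ophthalmic examination and body weight. Animals were sacrificed on day 29 for blood biochemistry, organ-to-body weight ratios and histopathology.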

[33] = Toxicity in female po dosed Wistar rat after 28 days; assay type: organism-based; conditions: in vivo, time 28 day
Outline: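 Repeated-dose oral gavage study in Wistar rats, 10 per sex per group, at 100, 200 and 400 mg/kg once daily for 28 days. Clinical signs, mortality, neurobehaviour, food intake, body weight and ophthalmic examination were monitored, followed by blood biochemistry, organ weights and histopathology on day 29.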

SMILES: Cc1c(Oc2cccc(/C=C3\SC(=O)NC3=O)c2)ncnc1OC1CCN(C(=O)OC(C)(C)C)CC1
- fold change (FC) (Mus musculus): 2.6
- half-life [1]: 12.3 h
- k el at 24 h [2]: 1.94e-05 s⁻¹
- k el at 24 h [3]: 1.11e-05 s⁻¹
- AUC(0-t) at 24 h [4]: 14900 ng·h/mL
- Ratio [5]: 0.367
- Ratio [6]: 3.22
- Ratio [7]: 3.172
- Ratio [8]: 0.831
- Ratio [9]: 0.847
- Ratio [10]: 0.806
- Ratio [11]: 0.211
- Ratio [12]: 0.241
- Ratio [13]: 0.242
- Ratio [14]: 0.228
- Ratio [15]: 0.023
- Ratio [16]: 0.044
- Ratio [17]: 0.042
- Ratio [18]: 1.069
- Ratio [19]: 0.089
- Ratio [20]: 0.089
- Ratio [21]: 0.371
- Ratio [22]: 0.196
- Ratio [23]: 0.257
- Activity [24]: 2.53 g/dL
- Activity [25]: 75.19 mg/dL
- Activity [26]: 82.17 mg/dL
- Activity [27]: 0.57 mg/dL
- Activity [28]: 3.61 g/dL
- Activity [29]: 3.54 g/dL
- Activity [30]: 3.57 g/dL
- Activity [31]: 55.36 mg/dL
- Activity [32]: Non-Toxic
- NOAEL at 672 h [33]: > 400 mg/kg
